ChEMBL document CHEMBL1124354, “Potential antiatherosclerotic agents. 6. Hypocholesterolemic trisubstituted urea analogues” (J Med Chem, 1989)

How the values were obtained:
[1] = molecular target: T1, Sterol O-acyltransferase 1 (Rattus norvegicus) (UniProt O70536); assay: Serum hypolipidemic activity in rats; format: functional
T1 sequence (whole entry): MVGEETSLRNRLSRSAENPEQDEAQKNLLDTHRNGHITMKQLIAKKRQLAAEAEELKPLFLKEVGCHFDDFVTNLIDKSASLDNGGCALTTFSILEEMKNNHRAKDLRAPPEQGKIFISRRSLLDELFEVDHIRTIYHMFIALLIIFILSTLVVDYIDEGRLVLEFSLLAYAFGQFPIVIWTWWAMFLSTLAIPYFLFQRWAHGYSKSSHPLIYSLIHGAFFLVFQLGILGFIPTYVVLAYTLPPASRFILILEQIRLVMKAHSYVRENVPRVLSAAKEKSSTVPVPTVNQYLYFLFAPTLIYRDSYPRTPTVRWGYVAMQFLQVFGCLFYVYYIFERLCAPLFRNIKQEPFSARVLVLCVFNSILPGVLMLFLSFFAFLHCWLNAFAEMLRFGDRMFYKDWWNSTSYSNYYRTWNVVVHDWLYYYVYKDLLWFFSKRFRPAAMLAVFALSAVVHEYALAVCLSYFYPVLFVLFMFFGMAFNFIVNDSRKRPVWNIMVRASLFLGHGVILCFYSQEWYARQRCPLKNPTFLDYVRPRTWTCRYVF
Procedure, shortened: (§1)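 Male CD-1 Sprague-Dawley rats, 140–150 g, fed 1% cholesterol/0.5% cholic acid diet with compound admixed at 0.01% (about 10 mg/kg/day) for 7 days. Serum and liver cholesterol measured by Technicon autoanalyzer methods; expressed as percent of control.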

[2] = molecular target: T1, Sterol O-acyltransferase 1 (Rattus norvegicus); assay: In vitro percentage inhibition against Acyl coenzyme A:cholesterol acyltransferase derived from rat adrenals; parameters: concentration or dose not given beside the values; details: concentration not given here
Procedure, shortened: (§2)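 Rat adrenal 1000g supernatant (microsomal ACAT) in 0.2 M KH2PO4 pH 7.4 with BSA; test compound at final 5.2 µg/mL, preincubated 37 °C 10 min; [14C]oleoyl-CoA (0.4 µCi) added, 37 °C 30 min. Cholesteryl ester separated by TLC, scintillation counted; mean percent inhibition against compound-free control.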

[3] = molecular target: T1, Sterol O-acyltransferase 1 (Rattus norvegicus); assay: Liver hypolipidemic activity in rats; format: functional; procedure, shortened: as §1
[4] = molecular target: T2, Sterol O-acyltransferase 1 (Rattus norvegicus, UniProt O70536); assay: In vitro inhibitory concentration against Acyl coenzyme A:cholesterol acyltransferase derived from rat adrenals
T2 sequence (O70536 whole entry): T1 sequence (whole entry)
Procedure, shortened: (§3)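 Rat adrenal homogenate in 0.2 M KH2PO4 buffer pH 7.4, 1000g supernatant (microsomal fraction) as enzyme; preincubated with BSA and test compound at graded concentrations, 37 °C 10 min, then [14C]oleoyl-CoA 0.4 µCi, 37 °C 30 min. Lipids extracted, cholesteryl ester isolated by TLC and counted. Triplicate tubes per concentration; IC50 by linear regression of means.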

[5] = molecular target: T2, Sterol O-acyltransferase 1; assay: In vitro inhibitory concentration against acyl coenzyme A:cholesterol acyltransferase derived from rat adrenals; procedure, shortened: as §3
[6] = molecular target: T1, Sterol O-acyltransferase 1 (Rattus norvegicus); assay: In vitro percentage inhibition against acyl coenzyme A:cholesterol acyltransferase derived from rat adrenals; parameters: concentration or dose not given beside the values; details: concentration not given here; procedure, shortened: as §2

SMILES | SS [1] [%] | inhibition [2] [%] | LS [3] [%] | IC50 [4] [µM] | IC50 [5] [µM] | inhibition [6] [%]
O=C(NCc1ccccc1)Nc1ccccc1Cl | 92 | 50 | 96 |  |  | 
CCCCCCCN(Cc1ccco1)C(=O)Nc1c(Cl)cc(Cl)cc1Cl | 37 | 96 | 34 | 0.407 |  | 
CCCCN(CCCC)C(=O)Nc1cccc(C)c1 |  |  |  |  | 4.76 | 78
CCCCN(CCCC)C(=O)Nc1ccc(F)c(Cl)c1 | 83 |  | 108 |  | 11.4 | 91
Cc1ccc(NC(=O)N(Cc2ccccc2)Cc2ccccc2)c(C)c1 | 52 | 90 | 31 |  |  | 
Cc1cc(C)c(NC(=O)N(Cc2ccccc2)Cc2ccccc2)c(C)c1 | 32 | 37 | 28 | 3.74 |  | 
CCCCc1ccc(NC(=O)N(Cc2ccccc2)Cc2ccccc2)cc1 | 62 | 91 | 87 |  |  | 
CCCCN(CCCC)C(=O)Nc1cc(C)ccc1C | 127 | 96 | 110 |  |  | 
Cc1ccc(Cl)cc1NC(=O)N(Cc1ccccc1)Cc1ccccc1 | 97 | 71 | 66 |  |  | 
Cc1ccc(NC(=O)N(CCCCC2CCCCC2)CCCCC2CCCCC2)c(C)c1 | 80 | 86 | 106 |  |  | 
CCCCN(CCCC)C(=O)Nc1ccc(C)cc1C | 81 |  | 78 |  | 9.84 | 81
Cc1ccc(NC(=O)Nc2ccc(C)cc2C)c(C)c1 | 100 | 10 | 85 |  |  | 
CCCCN(CCCC)C(=O)Nc1cccc(Cl)c1C | 87 |  | 93 |  | 4.08 | 80
CCCCN(CCCC)C(=O)Nc1cc(C)cc(C)c1 | 100 |  | 76 |  | 3.55 | 84
O=C(Nc1cccc(Br)c1)N(Cc1ccccc1)Cc1ccccc1 | 92 |  | 86 |  | 5.77 | 92
CCCCN(Cc1ccccc1)C(=O)Nc1ccc(C)cc1 | 106 | 78 | 107 |  |  | 14
CCCCCCCCCCCCCCN(CCCCCCCCCCCCCC)C(=O)Nc1ccc(C)cc1C | 107 | -7 | 121 |  |  | 
Cc1cc(C)c(NC(=O)N(Cc2ccccc2)Cc2ccccc2)cc1C | 47 | 69 | 20 | 0.446 |  | 
O=C(Nc1ccc(Cl)cc1C(F)(F)F)N(Cc1ccccc1)Cc1ccccc1 | 66 | 82 | 57 |  |  | 
CCCCCCCCCCCCN(CCCCCCCCCCCC)C(=O)Nc1ccc(C)cc1C | 86 | 26 | 120 |  |  | 
O=C(Nc1cccc(Cl)c1)N(Cc1ccccc1)Cc1ccccc1 |  |  |  |  | 7.75 | 94

SMILES | SS [1] [%] | inhibition [2] [%] | LS [3] [%] | IC50 [4] [µM] | IC50 [5] [µM] | inhibition [6] [%]
CCCCCCCN(Cc1cccs1)C(=O)Nc1cc(Cl)c(Cl)cc1Cl | 56 |  | 28 | 0.484 |  | 
Cc1ccc(NC(=O)N(CCC(C)C)CCC(C)C)c(C)c1 | 66 |  | 65 |  | 4.7 | 89
CCCCN(CCCC)C(=O)Nc1cccc(C(C)=O)c1 | 64 | 51 | 100 |  |  | 
O=C(Nc1cccc(C(F)(F)F)c1)N(Cc1ccccc1)Cc1ccccc1 |  | 94 |  | 2.89 |  | 
Cc1ccc(NC(=O)N(CCC(C)CC(C)(C)C)CCC(C)CC(C)(C)C)c(C)c1 (configuration not stated) | 71 | 90 | 70 |  |  | 
CCCCN(CCCC)C(=O)Nc1cccc(Cl)c1 | 105 |  | 100 |  | 9.65 | 88
CCCCN(CCCC)C(=O)Nc1ccccc1 | 121 |  | 100 |  |  | 64
CCCCCCN(CCCCCC)C(=O)Nc1ccc(C)cc1C | 59 | 95 | 36 | 0.331 |  | 
CCCCCCCCCCCCCCCCCCN(CCCCCCCCCCCCCCCCCC)C(=O)Nc1ccc(C)cc1C | 106 | -6 | 123 |  |  | 
CCCCN(CCCC)C(=O)Nc1cc(Cl)cc(Cl)c1 | 76 |  | 93 |  | 4.38 | 79
CCCCN(CCCC)C(=O)Nc1cc(Cl)c(Cl)cc1Cl | 111 |  | 103 |  |  | 62
CCCCN(Cc1ccccc1)C(=O)Nc1c(Cl)cc(Cl)cc1Cl | 48 |  | 32 |  |  | 88
CCCCN(Cc1ccccc1)C(=O)Nc1ccccc1C | 109 |  | 137 |  |  | 79
CCCCN(CCCC)C(=O)Nc1ccccc1C | 81 |  | 111 |  |  | 62
CCCCc1ccc(NC(=O)N(CCCC)CCCC)cc1 | 63 |  | 100 |  | 9.13 | 94
C#CCN(CC#C)C(=O)Nc1ccc(C)cc1C | 73 | 33 | 93 |  |  | 
CCOc1ccc(NC(=O)N(Cc2ccccc2)Cc2ccccc2)cc1 |  |  |  |  | 9.63 | 96
CC(C)(C)CCN(Cc1cccs1)C(=O)Nc1ccc(F)cc1F | 66 |  | 73 |  | 6.75 | 
O=C(Nc1cc(Cl)cc(Cl)c1)N(Cc1ccccc1)Cc1ccccc1 |  | 86 |  | 3.97 |  | 
Cc1c(Cl)cccc1NC(=O)N(Cc1ccccc1)Cc1ccccc1 |  | 84 |  | 8.39 |  | 
CC(C)(C)CCN(Cc1cccs1)C(=O)Nc1c(Cl)cc(Cl)cc1Cl | 58 |  | 56 |  | 0.977 | 

SMILES | SS [1] [%] | inhibition [2] [%] | LS [3] [%] | IC50 [4] [µM] | IC50 [5] [µM] | inhibition [6] [%]
COc1ccc(C)cc1NC(=O)N(Cc1ccccc1)Cc1ccccc1 | 83 | 88 | 44 |  |  | 
Cc1ccc(NC(=O)N(Cc2ccccc2)Cc2ccccc2)cc1Cl | 84 | 94 | 97 | 18.9 |  | 
CCCCN(Cc1ccccc1)C(=O)Nc1ccc(Cl)cc1C | 72 |  | 62 | 7.65 |  | 
CCCCN(CCCC)C(=O)Nc1ccc(OC)cc1 | 127 |  | 109 |  |  | 59
CCCCN(CCCC)C(=O)Nc1ccc(C)c(Cl)c1 | 110 |  | 98 |  | 6.43 | 91
Cc1ccc(NC(=O)N(Cc2ccccc2)Cc2ccccc2)cc1C | 97 | 72 | 60 |  |  | 
Cc1cccc(NC(=O)N(Cc2ccccc2)Cc2ccccc2)c1C | 65 | 85 | 51 |  |  | 
CCCCN(CCCC)C(=O)Nc1cccc(C(F)(F)F)c1 | 100 | 75 | 91 |  |  | 
Cc1c(Cl)cccc1NC(=O)N(CCC(C)(C)C)Cc1cccs1 | 62 |  | 64 |  | 6.77 | 
CCCCN(CCCC)C(=O)Nc1ccc(Cl)c(C(F)(F)F)c1 |  |  |  |  | 10.5 | 87
COc1cccc(NC(=O)NCc2ccccc2)c1 | 110 |  | 94 |  |  | 34
CCCCN(Cc1ccccc1)C(=O)Nc1c(C)cccc1C | 68 |  | 91 |  |  | 83
CCCCCCCC/C=C/CCCCCCCCN(Cc1ccc(CCCC)cc1)C(=O)Nc1ccc(C)cc1C (stereo in doubt; 161) | 130 | 9 | 87 |  |  | 
O=C(Nc1ccccc1C(F)(F)F)N(Cc1ccccc1)Cc1ccccc1 | 165 | 68 | 76 |  |  | 
CCCCN(Cc1ccc2c(c1)OCO2)C(=O)Nc1ccc(C)cc1C | 64 |  | 46 |  | 5.67 | 88
CCCCN(Cc1ccccc1)C(=O)Nc1cccc(C(F)(F)F)c1 | 84 |  | 104 |  |  | 86
CCCCCCCCN(CCCCCCCC)C(=O)Nc1ccc(C)cc1C | 47 | 89 | 22 |  |  | 
CCCCN(CC(c1ccc(Cl)cc1)c1ccc(Cl)cc1)C(=O)Nc1ccc(C)cc1C | 110 | 81 | 84 |  |  | 
O=C(Nc1ccc(Oc2ccccc2)cc1)N(Cc1ccccc1)Cc1ccccc1 | 66 |  | 89 |  | 3.23 | 94
CCCCN(Cc1ccccc1)C(=O)Nc1cc(C)cc(C)c1 | 93 |  | 75 |  |  | 94
